The structures appear in SMILES notation.

In experiment [1] the target is Dual specificity protein kinase CLK3 (Homo sapiens) (UniProt P49761). Nature of the experiment: Inhibition of human recombinant CLK3 at 40 nM related to control ULK1.
In experiment [2] the target is T1, Serine/threonine-protein kinase TBK1 (Homo sapiens) (UniProt Q9UHD2).
T1 sequence (whole entry): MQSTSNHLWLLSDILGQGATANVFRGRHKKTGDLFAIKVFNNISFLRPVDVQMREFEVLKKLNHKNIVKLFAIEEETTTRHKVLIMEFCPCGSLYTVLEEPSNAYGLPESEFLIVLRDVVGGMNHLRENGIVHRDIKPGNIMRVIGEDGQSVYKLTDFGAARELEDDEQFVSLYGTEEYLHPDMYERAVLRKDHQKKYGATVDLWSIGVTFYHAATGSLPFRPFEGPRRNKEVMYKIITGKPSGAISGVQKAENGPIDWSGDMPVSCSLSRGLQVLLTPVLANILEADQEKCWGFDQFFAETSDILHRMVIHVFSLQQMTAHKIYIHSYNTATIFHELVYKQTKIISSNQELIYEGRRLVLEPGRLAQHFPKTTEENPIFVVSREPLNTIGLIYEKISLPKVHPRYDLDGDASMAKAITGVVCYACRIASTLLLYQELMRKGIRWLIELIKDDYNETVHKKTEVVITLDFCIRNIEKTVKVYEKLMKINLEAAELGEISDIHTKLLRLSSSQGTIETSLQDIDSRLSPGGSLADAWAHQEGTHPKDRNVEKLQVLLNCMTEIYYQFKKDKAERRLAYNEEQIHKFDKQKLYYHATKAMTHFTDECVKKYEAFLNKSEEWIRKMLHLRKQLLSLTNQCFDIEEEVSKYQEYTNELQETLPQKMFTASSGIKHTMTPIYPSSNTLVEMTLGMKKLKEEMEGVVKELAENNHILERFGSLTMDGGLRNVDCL
Nature of the experiment: Inhibition of human recombinant TBK1 at 40 nM related to control ULK1.

Experiment [3] addresses Activin receptor type-1-like (Homo sapiens) (UniProt P37023). Description: Inhibition of human recombinant ALK1 at 40 nM related to control ULK1. The method, boiled down: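 Radiometric activity assays in a panel of 327 human recombinant kinases, each run in duplicate at one inhibitor concentration. Activity remaining is expressed as percent of vehicle control, and percent inhibition is calculated as 100% minus percent activity remaining.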

Experiment [4] concerns the target T2, Inhibitor of nuclear factor kappa-B kinase subunit alpha (Homo sapiens) (UniProt O15111).
T2 sequence (whole entry): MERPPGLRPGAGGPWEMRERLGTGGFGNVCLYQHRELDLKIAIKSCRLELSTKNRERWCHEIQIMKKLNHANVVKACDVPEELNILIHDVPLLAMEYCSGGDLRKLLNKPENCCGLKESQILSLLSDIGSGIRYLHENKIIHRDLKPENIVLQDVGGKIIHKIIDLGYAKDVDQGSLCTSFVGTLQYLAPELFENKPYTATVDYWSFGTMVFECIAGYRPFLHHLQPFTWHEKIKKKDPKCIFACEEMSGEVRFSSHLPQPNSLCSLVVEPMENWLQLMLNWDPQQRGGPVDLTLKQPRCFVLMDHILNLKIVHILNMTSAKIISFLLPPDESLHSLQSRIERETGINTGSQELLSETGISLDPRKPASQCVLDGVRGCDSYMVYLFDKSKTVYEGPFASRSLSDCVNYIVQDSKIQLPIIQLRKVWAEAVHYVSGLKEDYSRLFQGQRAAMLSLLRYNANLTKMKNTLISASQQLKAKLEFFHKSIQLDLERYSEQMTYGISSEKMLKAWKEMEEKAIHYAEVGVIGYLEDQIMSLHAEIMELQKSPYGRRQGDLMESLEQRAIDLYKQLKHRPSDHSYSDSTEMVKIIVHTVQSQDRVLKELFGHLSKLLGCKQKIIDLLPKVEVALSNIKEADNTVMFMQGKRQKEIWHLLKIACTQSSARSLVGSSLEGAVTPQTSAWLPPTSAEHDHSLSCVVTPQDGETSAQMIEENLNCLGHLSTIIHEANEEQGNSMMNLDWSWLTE
Nature of the experiment: Inhibition of human recombinant IKKa at 40 nM related to control ULK1.

Experiment [5] has as its target T3, G protein-coupled receptor kinase 3 (Homo sapiens) (UniProt P35626).
T3 sequence (whole entry): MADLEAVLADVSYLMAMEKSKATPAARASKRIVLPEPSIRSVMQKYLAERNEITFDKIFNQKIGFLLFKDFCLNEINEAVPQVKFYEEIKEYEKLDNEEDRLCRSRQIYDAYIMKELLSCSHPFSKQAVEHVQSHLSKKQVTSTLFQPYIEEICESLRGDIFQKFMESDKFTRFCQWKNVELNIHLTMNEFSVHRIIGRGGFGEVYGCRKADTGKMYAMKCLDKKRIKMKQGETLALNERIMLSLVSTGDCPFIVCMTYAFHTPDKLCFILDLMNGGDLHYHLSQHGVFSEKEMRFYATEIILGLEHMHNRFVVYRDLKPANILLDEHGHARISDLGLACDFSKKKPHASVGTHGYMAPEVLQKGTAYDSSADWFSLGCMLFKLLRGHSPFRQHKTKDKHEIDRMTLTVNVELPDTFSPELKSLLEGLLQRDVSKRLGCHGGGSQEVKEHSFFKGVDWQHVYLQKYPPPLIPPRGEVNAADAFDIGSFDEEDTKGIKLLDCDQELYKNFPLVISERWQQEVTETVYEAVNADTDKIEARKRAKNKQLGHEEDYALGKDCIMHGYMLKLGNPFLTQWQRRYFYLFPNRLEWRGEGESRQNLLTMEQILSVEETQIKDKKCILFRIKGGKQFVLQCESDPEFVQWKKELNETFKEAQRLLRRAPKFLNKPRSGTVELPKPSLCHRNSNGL
Description: Inhibition of human recombinant BARK2 at 40 nM in presence of ATP by radiometric assay relative to control. The method, boiled down:
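Part of a radiometric in vitro activity panel of 327 recombinant human kinases. Each kinase was tested in duplicate at one inhibitor concentration. Activity remaining was expressed as a percentage of the vehicle control, and percent inhibition was taken as 100 minus that value.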

For experiment [6], the target named is Cyclin-dependent kinase 3 (Homo sapiens) (UniProt Q00526). Description: Inhibition of human recombinant CDK3 at 500 nM related to control ULK1.
Chain of Cyclin-dependent kinase 3 (Homo sapiens) (Q00526 whole entry, looked up): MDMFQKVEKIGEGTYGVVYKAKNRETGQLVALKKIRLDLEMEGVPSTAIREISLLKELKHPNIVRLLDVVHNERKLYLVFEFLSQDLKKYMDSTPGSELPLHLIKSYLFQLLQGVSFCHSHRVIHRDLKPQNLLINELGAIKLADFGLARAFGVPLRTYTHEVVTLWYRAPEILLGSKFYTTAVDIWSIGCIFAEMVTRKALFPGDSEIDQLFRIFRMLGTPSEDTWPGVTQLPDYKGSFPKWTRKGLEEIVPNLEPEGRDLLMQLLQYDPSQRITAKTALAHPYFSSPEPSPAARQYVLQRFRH
The target of experiment [7] is BDNF/NT-3 growth factors receptor (Homo sapiens) (UniProt Q16620). Description: Inhibition of human recombinant TRKB at 500 nM related to control ULK1.
Chain of BDNF/NT-3 growth factors receptor (Homo sapiens) (Q16620 32-822 limits assumed): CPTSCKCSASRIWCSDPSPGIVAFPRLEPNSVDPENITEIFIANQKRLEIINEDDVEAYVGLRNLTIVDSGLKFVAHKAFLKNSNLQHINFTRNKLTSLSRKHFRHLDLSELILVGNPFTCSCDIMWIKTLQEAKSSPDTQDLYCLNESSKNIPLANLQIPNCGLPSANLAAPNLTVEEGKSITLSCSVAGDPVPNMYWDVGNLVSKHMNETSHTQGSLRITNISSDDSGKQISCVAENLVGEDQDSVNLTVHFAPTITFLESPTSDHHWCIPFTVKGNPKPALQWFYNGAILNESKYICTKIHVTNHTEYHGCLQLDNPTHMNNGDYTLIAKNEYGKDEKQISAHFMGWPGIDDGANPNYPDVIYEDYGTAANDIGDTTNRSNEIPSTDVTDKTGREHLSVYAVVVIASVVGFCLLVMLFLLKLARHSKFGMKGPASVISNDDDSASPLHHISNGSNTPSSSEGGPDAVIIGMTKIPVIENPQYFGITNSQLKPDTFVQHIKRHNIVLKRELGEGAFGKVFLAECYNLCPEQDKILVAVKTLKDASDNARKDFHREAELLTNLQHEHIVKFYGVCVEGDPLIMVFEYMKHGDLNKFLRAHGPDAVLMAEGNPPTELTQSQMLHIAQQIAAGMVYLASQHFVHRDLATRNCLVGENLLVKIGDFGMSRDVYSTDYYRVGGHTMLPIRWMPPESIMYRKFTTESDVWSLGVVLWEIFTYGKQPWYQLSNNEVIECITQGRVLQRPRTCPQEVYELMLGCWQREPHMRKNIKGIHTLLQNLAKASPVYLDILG
The target of experiment [8] is Serine/threonine-protein kinase ATR (Homo sapiens) (UniProt Q13535). Description: Inhibition of human recombinant ATR at 15 nM related to control ULK1. The method, boiled down: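 Panel of 327 recombinant human kinases, each assayed in vitro by radiometric activity assay in duplicate at a single inhibitor concentration per compound, chosen with reference to its ULK1 inhibition. Activity remaining was expressed as percent of vehicle control, and percent inhibition was calculated as 100 minus percent activity remaining.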

Experiment [9] deals with Receptor-type tyrosine-protein kinase FLT3 (Homo sapiens) (UniProt P36888). Description: Inhibition of human recombinant FLT3 at 15 nM related to control ULK1.
Chain of Receptor-type tyrosine-protein kinase FLT3 (Homo sapiens) (P36888 whole entry): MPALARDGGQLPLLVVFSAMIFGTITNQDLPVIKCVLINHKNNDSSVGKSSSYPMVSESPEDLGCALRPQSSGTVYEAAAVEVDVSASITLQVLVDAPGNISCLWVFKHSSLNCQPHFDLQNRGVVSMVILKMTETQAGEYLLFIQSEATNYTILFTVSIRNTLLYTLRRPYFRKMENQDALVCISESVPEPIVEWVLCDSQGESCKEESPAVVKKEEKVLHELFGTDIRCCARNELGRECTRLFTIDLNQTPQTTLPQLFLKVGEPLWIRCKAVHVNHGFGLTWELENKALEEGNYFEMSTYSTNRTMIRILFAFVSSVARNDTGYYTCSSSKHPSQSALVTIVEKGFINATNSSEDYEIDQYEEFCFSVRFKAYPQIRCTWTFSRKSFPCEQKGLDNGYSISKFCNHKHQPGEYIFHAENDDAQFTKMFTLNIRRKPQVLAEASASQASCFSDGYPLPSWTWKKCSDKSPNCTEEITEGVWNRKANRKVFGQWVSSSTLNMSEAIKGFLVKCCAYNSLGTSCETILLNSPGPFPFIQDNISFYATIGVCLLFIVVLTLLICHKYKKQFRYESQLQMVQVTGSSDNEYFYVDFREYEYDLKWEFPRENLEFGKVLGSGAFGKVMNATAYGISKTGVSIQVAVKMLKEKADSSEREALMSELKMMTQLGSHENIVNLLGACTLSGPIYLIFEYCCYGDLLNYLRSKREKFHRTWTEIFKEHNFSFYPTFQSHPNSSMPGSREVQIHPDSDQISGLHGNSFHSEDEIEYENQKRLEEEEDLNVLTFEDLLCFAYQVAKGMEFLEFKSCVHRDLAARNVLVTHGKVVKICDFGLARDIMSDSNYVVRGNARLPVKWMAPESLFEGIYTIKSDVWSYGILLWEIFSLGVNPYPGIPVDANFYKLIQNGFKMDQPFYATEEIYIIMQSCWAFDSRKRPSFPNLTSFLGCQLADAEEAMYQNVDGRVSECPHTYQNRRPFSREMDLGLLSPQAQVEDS
In experiment [10] the target is Glycogen synthase kinase-3 beta (Homo sapiens) (UniProt P49841). Nature of the experiment: Inhibition of human recombinant GSK3B at 15 nM related to control ULK1.
Chain of Glycogen synthase kinase-3 beta (Homo sapiens) (P49841 whole entry, looked up): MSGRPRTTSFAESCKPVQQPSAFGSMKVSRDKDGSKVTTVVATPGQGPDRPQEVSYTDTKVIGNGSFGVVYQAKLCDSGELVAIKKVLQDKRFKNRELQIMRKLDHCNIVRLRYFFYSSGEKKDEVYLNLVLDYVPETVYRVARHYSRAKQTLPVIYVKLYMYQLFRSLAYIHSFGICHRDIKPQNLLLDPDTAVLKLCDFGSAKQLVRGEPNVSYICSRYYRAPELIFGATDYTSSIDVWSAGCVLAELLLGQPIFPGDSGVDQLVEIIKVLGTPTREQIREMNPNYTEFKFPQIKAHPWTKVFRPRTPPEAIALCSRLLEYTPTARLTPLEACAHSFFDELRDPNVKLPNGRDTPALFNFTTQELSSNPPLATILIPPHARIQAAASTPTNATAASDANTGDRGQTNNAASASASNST

Chain of Dual specificity protein kinase CLK3 (Homo sapiens) (P49761 whole entry, looked up): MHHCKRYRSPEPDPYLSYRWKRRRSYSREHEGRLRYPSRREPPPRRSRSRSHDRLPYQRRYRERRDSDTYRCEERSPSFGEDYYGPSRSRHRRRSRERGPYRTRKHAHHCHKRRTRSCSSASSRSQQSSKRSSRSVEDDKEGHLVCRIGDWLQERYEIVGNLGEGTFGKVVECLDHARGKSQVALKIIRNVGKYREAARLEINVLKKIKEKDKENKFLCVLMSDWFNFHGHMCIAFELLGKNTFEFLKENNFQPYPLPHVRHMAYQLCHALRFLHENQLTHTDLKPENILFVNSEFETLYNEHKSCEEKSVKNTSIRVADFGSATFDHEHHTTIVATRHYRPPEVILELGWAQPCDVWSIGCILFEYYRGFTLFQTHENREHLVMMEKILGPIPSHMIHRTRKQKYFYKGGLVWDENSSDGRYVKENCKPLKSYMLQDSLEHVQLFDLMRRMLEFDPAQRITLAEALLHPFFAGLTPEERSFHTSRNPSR
Chain of Activin receptor type-1-like (Homo sapiens) (P37023 whole entry): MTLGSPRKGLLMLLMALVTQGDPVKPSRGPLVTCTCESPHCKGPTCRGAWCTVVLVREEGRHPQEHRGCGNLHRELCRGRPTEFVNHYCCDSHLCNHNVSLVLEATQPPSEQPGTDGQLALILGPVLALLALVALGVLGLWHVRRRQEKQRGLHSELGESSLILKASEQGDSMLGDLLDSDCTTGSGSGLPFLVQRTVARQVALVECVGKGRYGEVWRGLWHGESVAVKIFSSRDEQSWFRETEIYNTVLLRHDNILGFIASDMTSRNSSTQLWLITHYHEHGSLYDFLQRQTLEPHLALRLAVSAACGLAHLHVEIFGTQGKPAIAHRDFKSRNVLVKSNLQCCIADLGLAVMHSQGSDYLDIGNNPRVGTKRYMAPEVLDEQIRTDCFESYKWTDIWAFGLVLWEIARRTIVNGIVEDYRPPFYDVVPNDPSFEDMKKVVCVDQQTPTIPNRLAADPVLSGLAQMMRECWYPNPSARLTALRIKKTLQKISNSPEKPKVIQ

The term inhibition denotes the share of the control response that was lost under treatment. With `O=C(N[C@@H](C1CC1)C(F)(F)F)c1cc(-c2cnn3cc(-c4ccc(F)cc4)cnc23)cs1`, the fold change (FC) is 0 in experiment [1], 0.36 in experiment [2], 0.01 in experiment [3] and 0 in experiment [4]. Further, the inhibition in [5] came out at 7%.

For `CNC(=O)c1ccccc1Oc1nc(Nc2cc(OC)c(OC)c(OC)c2)ncc1Br`, the results for the fold change (FC) in [6] and in experiment [7] were 0.01 and 0.65, respectively.

For the molecule `CC(C)[C@H](NC(=O)c1cc(-c2cnn3cc(-c4ccc(OCCN5CCCCC5)cc4)cnc23)cs1)C(F)(F)F`, the fold change (FC) in experiment [8] is 0.05; in experiment [9], 0.77; in experiment [10], 0.13.

The record behind these values is ChEMBL document CHEMBL5653631, “A Potent and Selective ULK1 Inhibitor Suppresses Autophagy and Sensitizes Cancer Cells to Nutrient Stress” (iScience, 2018).
